# Reference: ChEMBL document CHEMBL1152298 (J Med Chem, 2008)
# pKi: −log10 of the molar value. Activity calls are given as the source filed them. No cut-off for these calls is given here.
# What was measured:
# [1] = target: GABA A receptor alpha-3/beta-2/gamma-2 (Rattus norvegicus, UniProt P18508+P20236+P63138); test: Displacement of [3H]Ro-151788 from benzodiazepine binding site of GABAA alpha-3-beta-2-gamma-2 receptor expressed in HEK293T cells; type: cell-based, HEK-293T
# Summary of the method: (§1)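 α2 or α3 subunits were co-transfected with β2 and γ2, all in pRK5, into HEK293T cells by CaHPO4 precipitation at 4 μg per subunit. Membranes were prepared at 48 h. IC50 came from a one-site competition fit and was converted to Ki by Cheng-Prusoff. Mean ± SD of ≥3 experiments.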
# [2] = target: GABA A receptor alpha-2/beta-2/gamma-2 (Rattus norvegicus, UniProt P18508+P23576+P63138); test: Displacement of [3H]Ro-151788 from benzodiazepine binding site of GABAA alpha-2-beta-2-gamma-2 receptor expressed in HEK293T cells; type: cell-based, HEK-293T; summary of the method: as §1
# [3] = Displacement of [3H]Ro-151788 from benzodiazepine binding site of GABAA alpha-1-beta-2-gamma-2 D56C receptor mutant expressed in HEK293T cells; type: cell-based; conditions: hek-293t
# [4] = Displacement of [3H]Ro-151788 from benzodiazepine binding site of GABAA alpha-1-beta-2-gamma-2 A79C receptor mutant expressed in HEK293T cells; type: cell-based; conditions: hek-293t
# [5] = Displacement of [3H]Ro-151788 from benzodiazepine binding site of GABAA alpha-1-beta-2-gamma-2 T81C receptor mutant expressed in HEK293T cells; type: cell-based; conditions: hek-293t
# [6] = Displacement of [3H]Ro-151788 from benzodiazepine binding site of GABAA alpha-1-beta-2-gamma-2 T126C receptor mutant expressed in HEK293T cells; type: cell-based; conditions: hek-293t
# [7] = Displacement of [3H]Ro-151788 from benzodiazepine binding site of GABAA alpha-1-beta-2-gamma-2 M130C receptor mutant expressed in HEK293T cells; type: cell-based; conditions: hek-293t
# [8] = Displacement of [3H]Ro-151788 from benzodiazepine binding site of GABAA alpha-1-beta-2-gamma-2 R132C receptor mutant expressed in HEK293T cells; type: cell-based; conditions: hek-293t
# [9] = Displacement of [3H]Ro-151788 from benzodiazepine binding site of GABAA alpha-1-beta-2-gamma-2 L140C receptor mutant expressed in HEK293T cells; type: cell-based; conditions: hek-293t
# [10] = Displacement of [3H]Ro-151788 from benzodiazepine binding site of GABAA alpha-1-beta-2-gamma-2 T142C receptor mutant expressed in HEK293T cells; type: cell-based; conditions: hek-293t
# [11] = Displacement of [3H]Ro-151788 from benzodiazepine binding site of GABAA alpha-1-beta-2-gamma-2 […] receptor mutant expressed in HEK293T cells; type: cell-based; conditions: hek-293t
# [12] = Displacement of [3H]Ro-151788 from benzodiazepine binding site of GABAA alpha-1-beta-2-gamma-2 R185C receptor mutant expressed in HEK293T cells; type: cell-based; conditions: hek-293t
# [13] = Displacement of [3H]Ro-151788 from benzodiazepine binding site of GABAA alpha-1-beta-2-gamma-2 R194C receptor mutant expressed in HEK293T cells; type: cell-based; conditions: hek-293t
# Summary of the method: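 Transiently expressed in HEK293T (CaHPO4 transfection, equal α/β/γ DNA, 4 μg/subunit; cysteine-mutant γ2L with WT α1, β2). […] One-site competition fit for IC50; Ki by Cheng-Prusoff; mean ± SD, three experiments in triplicate; mutant/WT Ki ratio.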
# [14] = Displacement of [3H]Ro15-1788 from benzodiazepine binding site of GABAA alpha-1 F99C beta2gamma2 receptor mutant expressed in HEK293T cells; type: cell-based; conditions: hek-293t
# [15] = Displacement of [3H]Ro15-1788 from benzodiazepine binding site of GABAA alpha-1 G157C beta2gamma2 receptor mutant expressed in HEK293T cells; type: cell-based; conditions: hek-293t
# [16] = Displacement of [3H]Ro-151788 from benzodiazepine binding site of GABAA alpha1 A160C beta2gamma2 receptor mutant expressed in HEK293T cells; type: cell-based; conditions: hek-293t
# [17] = Displacement of [3H]Ro15-1788 from benzodiazepine binding site of GABAA alpha1 T162C beta-2-gamma-2 receptor mutant expressed in HEK293T cells; type: cell-based; conditions: hek-293t
# Summary of the method: (§2)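 Cysteine mutant α1 subunit made by recombinant PCR, co-transfected with WT β2 and γ2L (equal DNA ratios, 4 μg/subunit, CaHPO4 method) into HEK293T cells; membranes harvested 48 h post-transfection. One-site competition fit; Ki by Cheng-Prusoff; three experiments in triplicate, mean ± SD.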
# [18] = Displacement of [3H]Ro15-1788 from benzodiazepine binding site of GABAA alpha-1 G200C beta2gamma2 receptor mutant expressed in HEK293T cells; type: cell-based; conditions: hek-293t
# [19] = Displacement of [3H]Ro-151788 from benzodiazepine binding site of GABAA alpha1 V202C beta2gamma2 receptor mutant expressed in HEK293T cells; type: cell-based; conditions: hek-293t
# [20] = Displacement of [3H]Ro-151788 from benzodiazepine binding site of GABAA alpha1 S204C beta2gamma2 receptor mutant expressed in HEK293T cells; type: cell-based; conditions: hek-293t
# [21] = Displacement of [3H]Ro-151788 from benzodiazepine binding site of GABAA alpha1 S205C beta2gamma2 receptor mutant expressed in HEK293T cells; type: cell-based; conditions: hek-293t
# [22] = Displacement of [3H]Ro15-1788 from benzodiazepine binding site of GABAA alpha-1 T206C beta2gamma2 receptor mutant expressed in HEK293T cells; type: cell-based; conditions: hek-293t
# [23] = Displacement of [3H]Ro15-1788 from benzodiazepine binding site of GABAA alpha-1 V211C beta2gamma2 receptor mutant expressed in HEK293T cells; type: cell-based; conditions: hek-293t; summary of the method: as §2
# HEK-293T [24] = test: Displacement of [3H]Ro-151788 from benzodiazepine binding site of GABAA alpha-1-beta-2-gamma-2 F77C receptor mutant expressed in HEK293T cells; type: cell-based
# Summary of the method: (§3)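 HEK293T cells in MEM with 10% FBS were transiently transfected by CaHPO4 precipitation with α1, β2 and γ2L subunits (WT or PCR-made, sequence-verified cysteine mutant) in pUNIV, using equal ratios at 4 μg per subunit. Membranes were harvested at 48 h. […] Ki was derived from a one-site fit using Cheng-Prusoff. Mean ± SD, three experiments in triplicate.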
# HEK-293T [25] = test: Displacement of [3H]Ro-151788 from benzodiazepine binding site of GABAA alpha1 D97C beta2gamma2 receptor mutant expressed in HEK293T cells; type: cell-based; summary of the method: as §3
# HEK-293T [26] = test: Displacement of [3H]Ro15-1788 from benzodiazepine binding site of GABAA alpha1 Y209C beta2gamma2 receptor mutant expressed in HEK293T cells; type: cell-based; summary of the method: as §3
# GABA A receptor alpha-3/beta-2/gamma-2, sequence (P18508 whole entry): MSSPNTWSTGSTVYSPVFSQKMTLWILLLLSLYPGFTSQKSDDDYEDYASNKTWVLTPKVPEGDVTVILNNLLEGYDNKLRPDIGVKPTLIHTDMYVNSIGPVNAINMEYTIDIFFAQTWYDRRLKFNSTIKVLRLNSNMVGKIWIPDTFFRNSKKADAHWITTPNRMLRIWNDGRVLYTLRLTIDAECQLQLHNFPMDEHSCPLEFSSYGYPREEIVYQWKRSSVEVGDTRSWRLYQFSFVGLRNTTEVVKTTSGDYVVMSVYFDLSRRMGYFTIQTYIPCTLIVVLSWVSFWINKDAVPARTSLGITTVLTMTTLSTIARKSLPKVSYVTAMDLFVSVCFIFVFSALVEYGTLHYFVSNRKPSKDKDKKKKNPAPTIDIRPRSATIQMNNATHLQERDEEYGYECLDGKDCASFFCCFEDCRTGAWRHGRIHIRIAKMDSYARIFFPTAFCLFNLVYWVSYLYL
# GABA A receptor alpha-3/beta-2/gamma-2, sequence (P20236 whole entry): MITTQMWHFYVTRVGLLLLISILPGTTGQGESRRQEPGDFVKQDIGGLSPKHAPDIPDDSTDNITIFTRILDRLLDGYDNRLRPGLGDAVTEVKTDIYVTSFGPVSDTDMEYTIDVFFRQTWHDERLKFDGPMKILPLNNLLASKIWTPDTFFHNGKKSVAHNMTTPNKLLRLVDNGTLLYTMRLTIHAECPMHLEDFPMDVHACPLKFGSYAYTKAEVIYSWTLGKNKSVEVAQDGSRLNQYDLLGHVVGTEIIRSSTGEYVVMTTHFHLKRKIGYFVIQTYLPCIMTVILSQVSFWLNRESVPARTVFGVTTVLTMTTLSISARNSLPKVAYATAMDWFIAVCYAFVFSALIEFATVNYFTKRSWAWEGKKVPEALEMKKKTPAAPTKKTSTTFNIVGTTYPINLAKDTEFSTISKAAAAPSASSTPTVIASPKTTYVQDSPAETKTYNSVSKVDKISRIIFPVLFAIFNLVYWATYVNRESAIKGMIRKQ
# GABA A receptor alpha-3/beta-2/gamma-2, sequence (P63138 whole entry): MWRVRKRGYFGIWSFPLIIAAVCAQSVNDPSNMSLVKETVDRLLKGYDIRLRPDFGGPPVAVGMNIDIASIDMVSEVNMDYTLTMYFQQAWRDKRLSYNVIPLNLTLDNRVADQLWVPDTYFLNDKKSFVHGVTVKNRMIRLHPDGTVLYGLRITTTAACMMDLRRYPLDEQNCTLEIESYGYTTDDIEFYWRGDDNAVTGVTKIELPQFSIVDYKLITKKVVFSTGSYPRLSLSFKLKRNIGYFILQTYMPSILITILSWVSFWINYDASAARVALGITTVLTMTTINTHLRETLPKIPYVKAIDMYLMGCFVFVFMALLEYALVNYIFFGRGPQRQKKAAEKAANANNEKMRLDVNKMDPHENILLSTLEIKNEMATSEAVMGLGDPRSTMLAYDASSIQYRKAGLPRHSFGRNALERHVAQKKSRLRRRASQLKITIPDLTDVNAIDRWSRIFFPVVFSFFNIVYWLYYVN
# GABA A receptor alpha-2/beta-2/gamma-2, sequence (P18508 whole entry): as the sequence (P18508 whole entry) above
# GABA A receptor alpha-2/beta-2/gamma-2, sequence (P23576 whole entry): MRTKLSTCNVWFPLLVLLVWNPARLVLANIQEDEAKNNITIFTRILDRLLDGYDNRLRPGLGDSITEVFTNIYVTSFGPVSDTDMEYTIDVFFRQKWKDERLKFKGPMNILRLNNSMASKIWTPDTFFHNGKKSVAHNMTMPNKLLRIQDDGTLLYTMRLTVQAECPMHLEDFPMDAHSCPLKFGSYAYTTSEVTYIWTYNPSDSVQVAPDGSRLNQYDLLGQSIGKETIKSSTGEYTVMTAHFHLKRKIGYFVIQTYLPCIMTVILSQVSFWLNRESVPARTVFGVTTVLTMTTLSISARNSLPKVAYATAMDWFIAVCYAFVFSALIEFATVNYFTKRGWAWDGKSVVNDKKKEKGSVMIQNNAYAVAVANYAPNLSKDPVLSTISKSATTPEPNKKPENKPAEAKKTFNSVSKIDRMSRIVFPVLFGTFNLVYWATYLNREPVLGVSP
# GABA A receptor alpha-2/beta-2/gamma-2, sequence (P63138 whole entry): as the sequence (P63138 whole entry) above
smiles,measurement,setting,value
CN1CCN(C(=O)O[C@H]2c3nccnc3C(=O)N2c2ccc(Cl)cn2)CC1 [ESZOPICLONE],pKi,[1],6.79
same,pKi,[2],6.94
same,pKi,[3],7.08
same,pKi,[4],6.41
same,pKi,[5],7.12
same,pKi,[6],7.14
same,pKi,[7],6.99
same,pKi,[8],6.96
same,pKi,[9],7.33
same,pKi,[10],6.30
same,pKi,[11],7.65
same,pKi,[12],7.15
same,pKi,[13],7.17
same,pKi,[14],6.39
same,pKi,[15],5.68
same,pKi,[16],7.22
same,pKi,[17],7.47
same,pKi,[18],6.92
same,pKi,[19],6.60
same,pKi,[20],7.24
same,pKi,[21],7.46
same,pKi,[22],9.08
same,pKi,[23],7.20
CCOC(=O)c1ncn2c1CN(C)C(=O)c1cc(F)ccc1-2 [FLUMAZENIL],Activity,HEK-293T [24],inactive
same,Activity,HEK-293T [25],inactive
same,Activity,HEK-293T [26],inactive
